These results are taken from ChEMBL document CHEMBL4706499, “PTG-0861: A novel HDAC6-selective inhibitor as a therapeutic strategy in acute myeloid leukaemia” (Eur J Med Chem, 2020).

The source made the active and inactive calls. The calls are words filed in the database; no cut-off is given here.

What is called IC50 is the concentration needed to halve the response being measured. A word on the half-life: it is the time in which the quantity being followed falls by half.

Data set [1] concerns MV4-11. Briefly: Induction of apoptosis in human MV4-11 cells assessed as late apoptotic cells at 2 microM measured after 18 hrs by Annexin V/Propidium iodide stain based Flow cytometry assay (reference value: 4.91%). Format: functional.
Another data set has as its system Fibroblast. In words: Cytotoxicity against human fibroblasts measured after 72 hrs by spectrophotometer method. Format: cell-based.
The target in data set [2] is Class 1 histone deacetylase (Homo sapiens) (UniProt Q13547+O15379+Q92769+Q9BY41). Briefly: Inhibition of HDAC class 1 in human HeLa cells assessed as acetylated H3 histone at 0.1 uM measured after 6 hrs by Immunofluorescent assay.
Class 1 histone deacetylase (Homo sapiens), sequence (O15379 whole entry, looked up): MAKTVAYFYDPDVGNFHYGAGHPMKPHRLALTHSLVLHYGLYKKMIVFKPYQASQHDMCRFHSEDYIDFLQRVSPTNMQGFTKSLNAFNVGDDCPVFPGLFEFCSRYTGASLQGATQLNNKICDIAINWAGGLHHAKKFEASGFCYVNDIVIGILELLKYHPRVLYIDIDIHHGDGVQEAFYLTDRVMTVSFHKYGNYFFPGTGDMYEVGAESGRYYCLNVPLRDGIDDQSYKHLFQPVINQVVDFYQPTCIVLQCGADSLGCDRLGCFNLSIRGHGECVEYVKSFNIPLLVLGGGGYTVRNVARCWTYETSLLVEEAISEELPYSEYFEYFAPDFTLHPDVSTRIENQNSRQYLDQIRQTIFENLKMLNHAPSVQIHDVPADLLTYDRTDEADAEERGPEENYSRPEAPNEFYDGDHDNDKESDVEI
Class 1 histone deacetylase (Homo sapiens), sequence (Q13547 whole entry, looked up): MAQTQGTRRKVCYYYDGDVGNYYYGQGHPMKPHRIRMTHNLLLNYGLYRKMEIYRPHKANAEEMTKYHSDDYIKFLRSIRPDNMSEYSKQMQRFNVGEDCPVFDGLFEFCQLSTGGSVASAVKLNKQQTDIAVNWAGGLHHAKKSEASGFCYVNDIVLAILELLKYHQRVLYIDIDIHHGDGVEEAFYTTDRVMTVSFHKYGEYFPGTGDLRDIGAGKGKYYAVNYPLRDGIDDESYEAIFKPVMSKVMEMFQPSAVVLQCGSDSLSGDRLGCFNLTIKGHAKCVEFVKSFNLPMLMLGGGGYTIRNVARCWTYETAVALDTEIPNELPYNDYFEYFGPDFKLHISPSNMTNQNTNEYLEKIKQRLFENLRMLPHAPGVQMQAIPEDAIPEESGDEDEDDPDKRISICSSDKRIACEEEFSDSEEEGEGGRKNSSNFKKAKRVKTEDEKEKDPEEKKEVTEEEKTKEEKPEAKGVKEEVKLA
Class 1 histone deacetylase (Homo sapiens), sequence (Q92769 whole entry, looked up): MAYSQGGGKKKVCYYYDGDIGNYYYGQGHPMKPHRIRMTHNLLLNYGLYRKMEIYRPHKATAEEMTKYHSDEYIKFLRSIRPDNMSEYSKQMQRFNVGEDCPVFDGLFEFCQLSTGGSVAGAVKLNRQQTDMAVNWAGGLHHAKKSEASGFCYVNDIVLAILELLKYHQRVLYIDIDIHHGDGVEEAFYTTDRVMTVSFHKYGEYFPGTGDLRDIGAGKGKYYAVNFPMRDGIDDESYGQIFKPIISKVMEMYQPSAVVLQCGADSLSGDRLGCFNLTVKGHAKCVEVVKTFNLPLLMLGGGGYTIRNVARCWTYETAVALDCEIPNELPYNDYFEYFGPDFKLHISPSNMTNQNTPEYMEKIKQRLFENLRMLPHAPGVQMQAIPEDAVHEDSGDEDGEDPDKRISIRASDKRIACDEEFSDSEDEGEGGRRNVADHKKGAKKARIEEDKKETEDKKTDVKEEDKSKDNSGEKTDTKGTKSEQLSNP
Class 1 histone deacetylase (Homo sapiens), sequence (Q9BY41 whole entry, looked up): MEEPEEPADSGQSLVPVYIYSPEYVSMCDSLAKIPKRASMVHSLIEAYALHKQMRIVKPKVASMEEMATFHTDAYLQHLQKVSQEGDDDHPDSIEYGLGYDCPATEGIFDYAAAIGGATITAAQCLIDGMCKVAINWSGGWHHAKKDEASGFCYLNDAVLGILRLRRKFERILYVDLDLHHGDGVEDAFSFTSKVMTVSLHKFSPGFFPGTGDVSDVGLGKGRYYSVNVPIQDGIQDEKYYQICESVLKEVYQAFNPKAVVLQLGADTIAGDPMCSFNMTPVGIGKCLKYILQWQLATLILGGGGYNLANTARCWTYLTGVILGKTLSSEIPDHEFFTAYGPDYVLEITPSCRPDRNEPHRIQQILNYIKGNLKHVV
In data set [3] the test system is MV4-11. Briefly: Induction of apoptosis in human MV4-11 cells assessed as late apoptotic cells at 0.5 microM measured after 18 hrs by Annexin V/Propidium iodide stain based Flow cytometry assay (reference value: 4.91%). The class given is functional. For orientation: Flow cytometry measures light scatter and fluorescence of single cells or particles in a stream.

Data set [4] is described as follows: Toxicity in CD-1 mouse assessed as changes in body weight at 20 mg/kg, po measured after 5 days. The class given is organism-based. The following applies: in vivo, 120 h, time 5 day.
Another data set has as its target Histone deacetylase 3 (Homo sapiens, UniProt O15379). In words: Inhibition of recombinant full length human HDAC3 expressed in SF9 baculovirus using FAM- labelled acetylated peptide as substrate measured by Electrophoretic mobility shift assay. On the technique in general: A gel shift assay detects complexes by their altered migration in electrophoresis.
Data set [5] is described as follows: Half life in CD1 mouse at 20 mg/kg, ip measured after 24 hrs by LC/MS/MS method. The class given is ADME, organism-based. The conditions noted are these: in vivo.
Data set [6] concerns MV4-11. In words: Induction of apoptosis in human MV4-11 cells assessed as viable cells at 0.5 microM measured after 18 hrs by Annexin V/Propidium iodide stain based Flow cytometry assay (reference value: 53.27%). The class given is functional. The following applies: read-out: Activity.
Data set [7] concerns MV4-11. In words: Induction of apoptosis in human MV4-11 cells assessed as viable cells at 2 microM measured after 18 hrs by Annexin V/Propidium iodide stain based Flow cytometry assay (reference value: 53.27%). The conditions noted are these: read-out: Activity. Format: functional.
The test system of data set [8] is MV4-11. In words: Induction of apoptosis in human MV4-11 cells assessed as late apoptotic cells at 4 microM measured after 18 hrs by Annexin V/Propidium iodide stain based Flow cytometry assay (reference value: 4.91%). The class given is functional.
Another data set concerns HUVEC. Briefly: Cytotoxicity against human HUVEC cells measured after 72 hrs by spectrophotometer method. The class given is cell-based.
Another data set addresses Histone deacetylase 4 (Homo sapiens, UniProt P56524). Briefly: Inhibition of recombinant full length human HDAC4 expressed in SF9 baculovirus using FAM- labelled acetylated peptide as substrate measured by Electrophoretic mobility shift assay.
A short description of data set [9]: Glutathione reactivity at pH 7.4 assessed as compound remaining measured by LC-MS/MS method. The class given is physicochemical.
Data set [10] is described as follows: Selectivity ratio of IC50 for full length recombinant human HDAC3 to IC50 for full length recombinant human HDAC6.
Data set [11] deals with MV4-11. In words: Induction of apoptosis in human MV4-11 cells assessed as early apoptotic cells at 4 microM measured after 18 hrs by Annexin V/Propidium iodide stain based Flow cytometry assay (reference value: 1.7%). Format: functional.
In the next data set the target is Histone deacetylase 5 (Homo sapiens, UniProt Q9UQL6). In words: Inhibition of recombinant full length human HDAC5 expressed in SF9 baculovirus using FAM- labelled acetylated peptide as substrate measured by Electrophoretic mobility shift assay.
Histone deacetylase 5, sequence (Q9UQL6 whole entry): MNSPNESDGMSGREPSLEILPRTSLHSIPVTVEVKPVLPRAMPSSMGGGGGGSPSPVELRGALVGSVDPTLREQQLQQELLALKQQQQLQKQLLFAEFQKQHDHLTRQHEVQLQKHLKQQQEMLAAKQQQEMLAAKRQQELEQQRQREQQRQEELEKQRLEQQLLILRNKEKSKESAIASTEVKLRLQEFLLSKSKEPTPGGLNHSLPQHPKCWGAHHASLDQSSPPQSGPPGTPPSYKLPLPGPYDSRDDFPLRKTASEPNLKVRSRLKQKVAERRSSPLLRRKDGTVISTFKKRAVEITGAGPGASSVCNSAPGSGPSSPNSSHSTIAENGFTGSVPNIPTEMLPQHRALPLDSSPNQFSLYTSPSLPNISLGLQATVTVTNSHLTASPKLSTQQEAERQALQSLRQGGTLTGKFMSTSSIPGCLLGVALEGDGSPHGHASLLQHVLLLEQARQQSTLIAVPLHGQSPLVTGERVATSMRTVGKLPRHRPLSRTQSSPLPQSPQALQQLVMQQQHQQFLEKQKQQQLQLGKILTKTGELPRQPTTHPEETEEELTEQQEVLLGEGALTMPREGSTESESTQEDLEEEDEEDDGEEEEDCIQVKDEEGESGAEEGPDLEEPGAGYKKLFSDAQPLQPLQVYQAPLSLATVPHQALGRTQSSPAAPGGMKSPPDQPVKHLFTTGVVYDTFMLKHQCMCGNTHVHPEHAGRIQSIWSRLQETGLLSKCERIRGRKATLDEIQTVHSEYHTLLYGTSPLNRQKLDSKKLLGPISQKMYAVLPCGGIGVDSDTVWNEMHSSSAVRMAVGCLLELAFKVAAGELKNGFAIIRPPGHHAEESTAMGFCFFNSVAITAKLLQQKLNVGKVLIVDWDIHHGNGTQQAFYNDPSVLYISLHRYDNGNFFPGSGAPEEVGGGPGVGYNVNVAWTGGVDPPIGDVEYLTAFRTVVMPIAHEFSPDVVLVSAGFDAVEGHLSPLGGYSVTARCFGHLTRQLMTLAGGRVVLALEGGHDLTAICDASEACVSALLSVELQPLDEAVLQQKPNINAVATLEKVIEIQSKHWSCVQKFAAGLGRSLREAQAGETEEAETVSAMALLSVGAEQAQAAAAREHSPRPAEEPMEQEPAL
The target in data set [12] is T1, Protein deacetylase HDAC6 (Homo sapiens) (UniProt Q9UBN7).
T1 sequence (whole entry): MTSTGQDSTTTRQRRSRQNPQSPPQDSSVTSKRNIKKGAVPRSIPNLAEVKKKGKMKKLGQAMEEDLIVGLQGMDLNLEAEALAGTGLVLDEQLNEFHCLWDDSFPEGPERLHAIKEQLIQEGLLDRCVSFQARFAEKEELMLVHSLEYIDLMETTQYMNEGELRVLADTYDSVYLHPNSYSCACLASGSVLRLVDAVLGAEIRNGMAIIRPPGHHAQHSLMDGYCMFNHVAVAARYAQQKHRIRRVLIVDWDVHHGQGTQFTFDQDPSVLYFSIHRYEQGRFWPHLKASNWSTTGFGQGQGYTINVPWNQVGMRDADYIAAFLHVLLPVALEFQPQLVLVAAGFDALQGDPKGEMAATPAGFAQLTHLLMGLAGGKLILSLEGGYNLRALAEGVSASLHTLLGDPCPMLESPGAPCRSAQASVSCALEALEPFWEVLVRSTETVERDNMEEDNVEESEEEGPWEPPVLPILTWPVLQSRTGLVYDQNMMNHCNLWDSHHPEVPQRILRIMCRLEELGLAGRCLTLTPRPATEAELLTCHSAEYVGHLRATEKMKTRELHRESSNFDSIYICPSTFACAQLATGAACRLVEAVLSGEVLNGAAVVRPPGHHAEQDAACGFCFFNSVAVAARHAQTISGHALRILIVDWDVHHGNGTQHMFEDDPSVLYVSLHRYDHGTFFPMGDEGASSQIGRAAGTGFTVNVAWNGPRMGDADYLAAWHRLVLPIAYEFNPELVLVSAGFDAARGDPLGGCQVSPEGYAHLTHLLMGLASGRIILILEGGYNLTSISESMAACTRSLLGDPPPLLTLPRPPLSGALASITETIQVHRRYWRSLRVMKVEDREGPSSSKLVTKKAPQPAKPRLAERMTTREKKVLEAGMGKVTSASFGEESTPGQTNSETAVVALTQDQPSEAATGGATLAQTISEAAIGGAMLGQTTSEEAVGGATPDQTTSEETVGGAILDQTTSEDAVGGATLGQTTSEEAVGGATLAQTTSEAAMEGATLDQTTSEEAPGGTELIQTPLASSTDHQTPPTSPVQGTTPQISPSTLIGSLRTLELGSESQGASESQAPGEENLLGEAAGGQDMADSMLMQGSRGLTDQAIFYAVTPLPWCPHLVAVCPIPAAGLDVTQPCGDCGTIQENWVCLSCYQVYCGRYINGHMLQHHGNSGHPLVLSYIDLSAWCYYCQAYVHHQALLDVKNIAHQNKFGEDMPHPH
In words: Inhibition of HDAC6 in human MV4-11 cells assessed as increase in acetylation of alpha tubulin at 0.5 uM measured after 6 hrs by Western blot assay relative to histone H4 acetylation. Format: cell-based. Put shortly:
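MV4-11 cells were exposed to a range of concentrations for 6 h. Protein extracts were run on SDS-PAGE and immunoblotted for acetylated α-tubulin, acetylated histone H3 and acetylated histone H4, with HSC70 as the loading reference. A representative blot of three independent experiments is shown.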
In general terms: In western blotting, separated proteins are transferred to a membrane and probed.

Histone deacetylase 4, sequence (P56524 whole entry): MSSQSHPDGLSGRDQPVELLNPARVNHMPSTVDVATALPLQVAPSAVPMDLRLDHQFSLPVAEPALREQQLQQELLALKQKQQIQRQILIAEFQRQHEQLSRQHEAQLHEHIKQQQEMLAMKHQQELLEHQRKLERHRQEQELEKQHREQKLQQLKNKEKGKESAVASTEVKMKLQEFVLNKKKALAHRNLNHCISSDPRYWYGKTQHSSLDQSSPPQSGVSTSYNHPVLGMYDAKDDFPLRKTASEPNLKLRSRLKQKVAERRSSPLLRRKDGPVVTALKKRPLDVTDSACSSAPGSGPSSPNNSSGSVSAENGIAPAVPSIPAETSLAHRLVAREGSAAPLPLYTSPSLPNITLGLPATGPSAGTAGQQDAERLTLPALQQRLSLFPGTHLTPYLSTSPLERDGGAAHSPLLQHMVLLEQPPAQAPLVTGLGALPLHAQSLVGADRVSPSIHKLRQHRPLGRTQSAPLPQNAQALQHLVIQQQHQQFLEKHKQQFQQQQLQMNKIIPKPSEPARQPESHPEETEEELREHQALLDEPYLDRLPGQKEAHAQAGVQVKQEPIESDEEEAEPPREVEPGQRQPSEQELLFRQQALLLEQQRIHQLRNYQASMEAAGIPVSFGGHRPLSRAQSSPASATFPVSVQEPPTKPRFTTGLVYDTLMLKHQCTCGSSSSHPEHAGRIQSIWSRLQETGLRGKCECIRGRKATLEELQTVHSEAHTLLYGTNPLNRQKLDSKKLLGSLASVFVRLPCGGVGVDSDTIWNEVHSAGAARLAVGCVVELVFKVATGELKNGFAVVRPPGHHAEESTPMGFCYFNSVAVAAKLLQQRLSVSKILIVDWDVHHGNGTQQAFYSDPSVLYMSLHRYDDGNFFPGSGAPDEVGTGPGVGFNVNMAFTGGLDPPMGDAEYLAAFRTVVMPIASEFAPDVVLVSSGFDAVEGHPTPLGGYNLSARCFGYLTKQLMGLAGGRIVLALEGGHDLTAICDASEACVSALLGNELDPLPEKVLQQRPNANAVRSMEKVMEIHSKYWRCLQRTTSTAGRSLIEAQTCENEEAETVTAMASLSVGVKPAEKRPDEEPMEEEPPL
Histone deacetylase 3, sequence (O15379 whole entry): as the sequence (O15379 whole entry, looked up) above

For the compound `O=C(NO)c1ccc(CNC(=O)c2c(F)c(F)c(F)c(F)c2F)cc1`, the Activity with MV4-11 [1] was 15.93%; in the data set on MV4-11 [3], 7.46%; in [4] it was “Non-Toxic”; in the data set on MV4-11 [8] it was 41%; in the data set on MV4-11 [11] it was 18%. Moreover, the IC50 is 11.5 µM in the data set on Fibroblast; 0.215 µM at Histone deacetylase 3; 10.3 µM in the data set with HUVEC; more than 1 µM at Histone deacetylase 4; more than 1 µM at Histone deacetylase 5. The inhibition result in [2] was “inactive”. In data set [5], the half-life is 15 min. The viability at 0.5 µM in the data set on MV4-11 [6] is 47.3%. The viability at 2 µM in the data set on MV4-11 [7] came out at 20.2%. Further, in data set [9], the Stabilty is recorded as 100%. The Ratio IC50 in [10] came out at 36.3. For the same compound, the inhibition result in data set [12] was “Active”.
